Measurements published in ChEMBL document CHEMBL4428067, “Drug Discovery against Psoriasis: Identification of a New Potent FMS-like Tyrosine Kinase 3 (FLT3) Inhibitor, 1-(4-((1H-Pyrazolo[3,4-d]pyrimidin-4-yl)oxy)-3-fluorophenyl)-3-(5-(tert-butyl)isoxazol-3-yl)urea, That Showed Potent Activity in a Psoriatic Animal Model” (J Med Chem, 2016).
Activity calls are given as the source filed them. No cut-off for these calls is given here.

How the values were obtained:
[1] = molecular target: T1, Receptor-type tyrosine-protein kinase FLT3 (Mus musculus) (UniProt Q00342); assay: (§1) Inhibition of FLT3 in Balb/c mouse BMDCs assessed as suppression of FLT3L-induced pDC formation measured as upper left quadrant cells level treated on day 9 post 9 days of FLT3L-stimulation measured after 24 hrs by CD11c PerCP and CD45R/B220 FITC staining based flow cytometric analysis (reference value: 45.8%); design: scale not given: the % may be the effect or the level left
T1 sequence (whole entry): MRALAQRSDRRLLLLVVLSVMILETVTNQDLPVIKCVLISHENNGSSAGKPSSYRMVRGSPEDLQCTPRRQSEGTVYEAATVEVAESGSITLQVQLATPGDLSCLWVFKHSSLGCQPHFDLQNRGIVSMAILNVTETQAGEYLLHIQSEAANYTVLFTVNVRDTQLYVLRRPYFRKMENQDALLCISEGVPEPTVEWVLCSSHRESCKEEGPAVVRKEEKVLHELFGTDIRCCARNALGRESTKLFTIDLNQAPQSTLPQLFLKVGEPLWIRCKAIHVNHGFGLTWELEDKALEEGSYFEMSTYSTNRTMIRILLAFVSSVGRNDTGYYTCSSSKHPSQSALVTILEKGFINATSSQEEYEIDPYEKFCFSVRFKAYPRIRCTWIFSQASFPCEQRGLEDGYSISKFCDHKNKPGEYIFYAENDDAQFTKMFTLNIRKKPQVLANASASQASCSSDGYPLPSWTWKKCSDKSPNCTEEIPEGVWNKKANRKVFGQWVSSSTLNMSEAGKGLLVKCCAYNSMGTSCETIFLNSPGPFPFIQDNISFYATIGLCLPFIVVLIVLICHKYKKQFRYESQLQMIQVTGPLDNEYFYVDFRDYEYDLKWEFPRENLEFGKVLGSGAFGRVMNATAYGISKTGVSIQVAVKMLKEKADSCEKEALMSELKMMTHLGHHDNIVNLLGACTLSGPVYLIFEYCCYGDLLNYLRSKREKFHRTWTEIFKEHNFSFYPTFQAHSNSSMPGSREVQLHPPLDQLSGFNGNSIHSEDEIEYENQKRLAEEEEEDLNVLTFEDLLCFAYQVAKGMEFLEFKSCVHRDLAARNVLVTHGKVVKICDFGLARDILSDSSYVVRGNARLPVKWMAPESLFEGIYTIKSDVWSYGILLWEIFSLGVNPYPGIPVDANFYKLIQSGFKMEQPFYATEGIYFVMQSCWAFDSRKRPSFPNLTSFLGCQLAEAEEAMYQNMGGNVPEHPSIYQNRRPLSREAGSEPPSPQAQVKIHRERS
In short: (§2)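 BALB/c bone marrow cells were cultured at 1×10^6/ml with FLT3L in supplemented RPMI-1640 for 9 days. Compound in DMSO or 0.1% DMSO was added on day 9 for 24 h. Cells were stained for 30 min with CD11c PerCP plus B220 FITC (pDC: CD11c+ B220+) or MHC II FITC (mDC: CD11c+ MHC II+), then analysed by flow cytometry. Three independent experiments.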

[2] = molecular target: T1, Receptor-type tyrosine-protein kinase FLT3 (Mus musculus); assay: as §1, with “mDC” for “pDC”, “lower” for “upper”, “I-A/I-E (MHC class II)” for “CD45R/B220”, “43.7%)” for “45.8%)”; design: scale not given: the % may be the effect or the level left; in short: as §2
[3] = molecular target: T1, Receptor-type tyrosine-protein kinase FLT3 (Mus musculus); assay: Inhibition of FLT3 in mouse BMDCs assessed as suppression of STAT3 phosphorylation at 10 and 100 nM treated on day 9 post 9 days of FLT3L-stimulation measured after 1 hr by Western blot analysis
In short: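 Bone marrow cells were cultured 9 days with FLT3L in supplemented RPMI-1640, then exposed to compound or 0.1% DMSO for 1 h on day 9. Whole cells were lysed and immunoblotted with rabbit antibodies to STAT3, STAT5, pSTAT3 and pSTAT5. Three independent experiments.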

[4] = organism: Mus musculus; assay: Antipsoriatic activity in K14-VEGF transgenic mouse model of psoriasis assessed as recurrence of psoriatic symptoms at 0.05% applied tropically over lesion for continuous 21 days measured after 15 days of last dosage by macroscopic analysis relative to vehicle control; assay type: functional, organism-based
In short: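 Homozygous K14-VEGF mice, 3–4 months old, with moderate to serious psoriasis. Lesions smeared with cream with or without 0.05% compound for 3 weeks, then observed untreated for another 15 days. Head and neck photographed on days 0, 21 and 36 for macroscopic assessment.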

[5] = organism: Mus musculus; assay: Antipsoriatic activity in K14-VEGF transgenic mouse model of psoriasis assessed as lower right quadrant DC cells expressing FLT3 and CD11c in psoriatic plaque lesion at 0.05% applied tropically over lesion for continuous 29 days by flow cytometric analysis (reference value: 8.88%); assay type: functional
[6] = organism: Mus musculus; assay: Antipsoriatic activity in K14-VEGF transgenic mouse model of psoriasis assessed as lower right quadrant FLT3+/CD11c+/B220+ pDC cells in psoriatic plaque lesion at 0.05% applied tropically over lesion for continuous 29 days by flow cytometric analysis (reference value: 0.52%); assay type: functional
[7] = organism: Mus musculus; assay: Antipsoriatic activity in K14-VEGF transgenic mouse model of psoriasis assessed as upper left quadrant FLT3+/CD11c+/B220+ pDC cells in psoriatic plaque lesion at 0.05% applied tropically over lesion for continuous 29 days by flow cytometric analysis (reference value: 58.4%); assay type: functional
[8] = organism: Mus musculus; assay: Antipsoriatic activity in K14-VEGF transgenic mouse model of psoriasis assessed as decrease in CD31 expression in psoriatic lesion at 0.05% applied tropically over lesion for continuous 29 days by immunohistochemical analysis relative to vehicle control; assay type: functional; design: scale not given: the % may be the effect or the level left
In short: (§3)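 K14-VEGF mice were treated topically with 0.05% cream or vehicle for 29 days, n=3 per group. Ear skin was paraffin-embedded, cut into 4-µm sections and immunostained. Staining was quantified in 5 random fields, reported as mean ± SD.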

[9] = organism: Mus musculus; assay: Antipsoriatic activity in K14-VEGF transgenic mouse model of psoriasis assessed as decrease in CD54 expression in psoriatic lesion at 0.05% applied tropically over lesion for continuous 29 days by immunohistochemical analysis relative to vehicle control; assay type: functional; design: scale not given: the % may be the effect or the level left; in short: as §3
[10] = organism: Mus musculus; assay: Antipsoriatic activity in K14-VEGF transgenic mouse model of psoriasis assessed as decrease in Th17 cell formation in lymph node at 0.05% applied tropically over lesion for 29 days by flow cytometric analysis relative to vehicle-treated control; assay type: functional, organism-based
In short: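 K14-VEGF mice were treated topically for 29 days with 0.05% cream or vehicle. Lymph node cells were surface-stained with anti-CD4 PE, then fixed and permeabilised. They were stained with FITC anti-IL-17 and analysed by flow cytometry, three mice, mean ± SD.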

[11] = organism: Mus musculus; assay: Antipsoriatic activity in K14-VEGF transgenic mouse model of psoriasis assessed as reduction in Baker scores at 0.05% applied tropically over lesion for continuous 29 days by H and E staining method relative to vehicle control; assay type: functional, organism-based
In short: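 Homozygous K14-VEGF mice, 3–4 months old, with moderate to serious psoriasis; n=3 per group. Cream with 0.05% compound or vehicle cream smeared on lesions. Head and neck tissue sections taken after 29 days of treatment and HE-stained. Baker pathological score from 5 random fields, given as mean and SD. Epidermal thickness from 8 random fields, given as mean ± SEM.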

[12] = organism: Mus musculus; assay: Antipsoriatic activity in K14-VEGF transgenic mouse model of psoriasis assessed as lower left quadrant FLT3+/CD11c+/MHC-II+ mDC cells in psoriatic plaque lesion at 0.05% applied tropically over lesion for continuous 29 days by flow cytometric analysis (reference value: 1.09%)

- Activity [1]: 40.3%
- Activity [2]: 54.7%
- inhibition [3]: Active
SMILES: CC(C)(C)c1cc(NC(=O)Nc2ccc(Oc3ncnc4[nH]ncc34)c(F)c2)no1
- Activity [4]: inactive
- Activity [5]: 2.1%
- Activity [6]: 0%
- Activity [7]: 79.4%
- Activity [8]: 94%
- Activity [9]: 87%
- Activity [10]: Active
- Activity [11]: Active
- Activity [12]: 1.54%
